# The source made the active and inactive calls. The rule behind the calls is not given here.
# Columns and labels:
# RKO [1] = assay: Growth inhibition of human RKO cells after 48 hrs by CCK-8 assay; assay type: functional, cell-based
# In short: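 CCK-8 (WST-8) was then added for 1 h at 37 °C and optical density read at 450 nm. Survival was expressed relative to untreated control wells and IC50 calculated. Three independent experiments.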
# LoVo = assay: Growth inhibition of human LoVo cells after 48 hrs by CCK-8 assay; assay type: functional, cell-based
# RKO [2] = assay: Cell cycle arrest in human RKO cells assessed as accumulation at G1 phase at 10.2 uM after 24 hrs by propidium iodide staining based flow cytometry (reference value: 51.13%); assay type: functional
# RKO [3] = assay: Cell cycle arrest in human RKO cells assessed as accumulation at G2/M phase at 10.2 uM after 24 hrs by propidium iodide staining based flow cytometry (reference value: 10.97%); assay type: functional
# RKO [4] = assay: Cell cycle arrest in human RKO cells assessed as accumulation at S phase at 10.2 uM after 24 hrs by propidium iodide staining based flow cytometry (reference value: 37.89%); assay type: functional
# RKO [5] = assay: Cell cycle arrest in human RKO cells assessed as accumulation at G1 phase at 20.4 uM after 24 hrs by propidium iodide staining based flow cytometry (reference value: 51.13%); assay type: functional
# RKO [6] = assay: Cell cycle arrest in human RKO cells assessed as accumulation at G2/M phase at 20.4 uM after 24 hrs by propidium iodide staining based flow cytometry (reference value: 10.97%); assay type: functional
# RKO [7] = assay: Cell cycle arrest in human RKO cells assessed as accumulation at S phase at 20.4 uM after 24 hrs by propidium iodide staining based flow cytometry (reference value: 37.89%); assay type: functional
# RKO [8] = assay: Induction of apoptosis in human RKO cells assessed as viable cells at 10.2 uM after 24 hrs by annexin V-FITC/propidium iodide staining based flow cytometry (reference value: 94.1%); assay type: functional; conditions: read-out: Activity
# RKO [9] = assay: Induction of apoptosis in human RKO cells assessed as early apoptotic cells at 10.2 uM after 24 hrs by annexin V-FITC/propidium iodide staining based flow cytometry (reference value: 1.98%); assay type: functional
# RKO [10] = assay: Induction of apoptosis in human RKO cells assessed as late apoptotic cells at 10.2 uM after 24 hrs by annexin V-FITC/propidium iodide staining based flow cytometry (reference value: 3.91%); assay type: functional
# RKO [11] = assay: Induction of apoptosis in human RKO cells assessed as necrotic cells at 10.2 uM after 24 hrs by annexin V-FITC/propidium iodide staining based flow cytometry (reference value: 0.035%); assay type: functional
# RKO [12] = assay: Induction of apoptosis in human RKO cells assessed as viable cells at 20.4 uM after 24 hrs by annexin V-FITC/propidium iodide staining based flow cytometry (reference value: 94.1%); assay type: functional; conditions: read-out: Activity
# RKO [13] = assay: Induction of apoptosis in human RKO cells assessed as early apoptotic cells at 20.4 uM after 24 hrs by annexin V-FITC/propidium iodide staining based flow cytometry (reference value: 1.98%); assay type: functional
# RKO [14] = assay: Induction of apoptosis in human RKO cells assessed as late apoptotic cells at 20.4 uM after 24 hrs by annexin V-FITC/propidium iodide staining based flow cytometry (reference value: 3.91%); assay type: functional
# RKO [15] = assay: Induction of apoptosis in human RKO cells assessed as necrotic cells at 20.4 uM after 24 hrs by annexin V-FITC/propidium iodide staining based flow cytometry (reference value: 0.035%); assay type: functional
# RKO [16] = assay: Induction of apoptosis in human RKO cells at 5.2 uM after 24 hrs by DAPI staining based fluorescence microscopy; assay type: functional, cell-based
# RKO [17] = assay: Induction of apoptosis in human RKO cells assessed as nuclear condensation at 2.6 to 5.2 uM after 24 hrs by DAPI staining based fluorescence microscopy; assay type: functional, cell-based
# RKO [18] = assay: Induction of apoptosis in human RKO cells assessed as nuclear fragmentation at 2.6 to 5.2 uM after 24 hrs by DAPI staining based fluorescence microscopy; assay type: functional, cell-based
# RKO [19] = assay: Antimigratory activity against human RKO cells at 2.6 to 5.2 uM after 48 hrs by wound healing based inverted microscopy; assay type: functional, cell-based
# In short: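 Scratch-wound assay. RKO monolayers above 90% confluence were scratched with a sterile pipette tip and debris rinsed off with PBS. Cells were then kept in MEM with 2% FBS at 37 °C with compound, DMSO vehicle or 5-FU. Wounds were photographed by inverted microscopy at 0 and 48 h, and scratch area was compared with the original wound.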
# RKO [20] = assay: Cell cycle arrest in human RKO cells assessed as accumulation at G1 phase at 2.6 uM after 24 hrs by propidium iodide staining based flow cytometry (reference value: 51.13%); assay type: functional
# RKO [21] = assay: Cell cycle arrest in human RKO cells assessed as accumulation at G2/M phase at 2.6 uM after 24 hrs by propidium iodide staining based flow cytometry (reference value: 10.97%); assay type: functional
# RKO [22] = assay: Cell cycle arrest in human RKO cells assessed as accumulation at S phase at 2.6 uM after 24 hrs by propidium iodide staining based flow cytometry (reference value: 37.89%); assay type: functional
# RKO [23] = assay: Cell cycle arrest in human RKO cells assessed as accumulation at G1 phase at 5.2 uM after 24 hrs by propidium iodide staining based flow cytometry (reference value: 51.13%); assay type: functional
# RKO [24] = assay: Cell cycle arrest in human RKO cells assessed as accumulation at G2/M phase at 5.2 uM after 24 hrs by propidium iodide staining based flow cytometry (reference value: 10.97%); assay type: functional
# RKO [25] = assay: Cell cycle arrest in human RKO cells assessed as accumulation at S phase at 5.2 uM after 24 hrs by propidium iodide staining based flow cytometry (reference value: 37.89%); assay type: functional
# RKO [26] = assay: Induction of apoptosis in human RKO cells assessed as viable cells at 2.6 uM after 24 hrs by annexin V-FITC/propidium iodide staining based flow cytometry (reference value: 94.1%); assay type: functional; conditions: read-out: Activity
# In short: (§1)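 Annexin V-FITC/PI kit assay. RKO cells were treated for 24 h at 37 °C with compound, DMSO or 5-FU, collected and washed twice with PBS. They were resuspended in binding buffer and stained with annexin V-FITC and PI for 20 min at 37 °C in the dark. Flow cytometry was run immediately, with viable, early/late apoptotic and necrotic fractions read.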
# RKO [27] = assay: Induction of apoptosis in human RKO cells assessed as early apoptotic cells at 2.6 uM after 24 hrs by annexin V-FITC/propidium iodide staining based flow cytometry (reference value: 1.98%); assay type: functional; in short: as §1
# RKO [28] = assay: Induction of apoptosis in human RKO cells assessed as late apoptotic cells at 2.6 uM after 24 hrs by annexin V-FITC/propidium iodide staining based flow cytometry (reference value: 3.91%); assay type: functional; in short: as §1
# RKO [29] = assay: Induction of apoptosis in human RKO cells assessed as necrotic cells at 2.6 uM after 24 hrs by annexin V-FITC/propidium iodide staining based flow cytometry (reference value: 0.035%); assay type: functional; in short: as §1
# RKO [30] = assay: Induction of apoptosis in human RKO cells assessed as viable cells at 5.2 uM after 24 hrs by annexin V-FITC/propidium iodide staining based flow cytometry (reference value: 94.1%); assay type: functional; conditions: read-out: Activity; in short: as §1
# RKO [31] = assay: Induction of apoptosis in human RKO cells assessed as early apoptotic cells at 5.2 uM after 24 hrs by annexin V-FITC/propidium iodide staining based flow cytometry (reference value: 1.98%); assay type: functional; in short: as §1
# RKO [32] = assay: Induction of apoptosis in human RKO cells assessed as late apoptotic cells at 5.2 uM after 24 hrs by annexin V-FITC/propidium iodide staining based flow cytometry (reference value: 3.91%); assay type: functional; in short: as §1
# RKO [33] = assay: Induction of apoptosis in human RKO cells assessed as necrotic cells at 5.2 uM after 24 hrs by annexin V-FITC/propidium iodide staining based flow cytometry (reference value: 0.035%); assay type: functional; in short: as §1
# RKO [34] = assay: Induction of apoptosis in human RKO cells after 24 hrs by annexin V-FITC/propidium iodide staining based flow cytometry; assay type: functional, cell-based; in short: as §1
compound,measurement,setting,value
C=C(C)[C@@H]1/C=C/[C@@H](C)C(=O)[C@H]2C[C@@H](C)[C@@H](OC(C)=O)/C2=C/[C@](C)(O)C(=O)C1,growth inhibition (GI),RKO [1],inactive
same,growth inhibition (GI),LoVo,inactive
C/C1=C/C2=C(C[C@@H](C)C2)C(=O)[C@@]2(C)C(=O)CC(C)(C)[C@@H]2CC1=O,growth inhibition (GI),RKO [1],inactive
same,growth inhibition (GI),LoVo,inactive
C=C1CC[C@H]2[C@@H](c3c(C)c(O)c4c(c31)C(=O)[C@@H](C)C4)C2(C)C,growth inhibition (GI),RKO [1],inactive
same,growth inhibition (GI),LoVo,inactive
C/C1=C/[C@]23O[C@H]2[C@H](C)CC3C(=O)[C@]2(C)C(=O)CC(C)(C)[C@H]2CC1=O (stereo not given in full),growth inhibition (GI),RKO [1],inactive
same,growth inhibition (GI),LoVo,inactive
CC(=O)O[C@H]1/C2=C/[C@@H](C)C(=O)C[C@H]3[C@@H](/C=C(\C)C(=O)[C@@]2(O)C[C@H]1C)C3(C)C,growth inhibition (GI),RKO [1],inactive
same,growth inhibition (GI),LoVo,inactive
CC(=O)O[C@H]1C2=C[C@@H](C)C(=O)[C@H]3[C@H]4[C@@H](C[C@@H](C)[C@]3(O)[C@H]2C[C@H]1C)C4(C)C,growth inhibition (GI),RKO [1],inactive
same,growth inhibition (GI),LoVo,inactive
CC1=C2CC(C)(C)/C=C/C(=O)/C(C)=C\C3=C[C@H](C)C[C@]3(O2)C1=O [JATROPHONE],IC50,RKO [1],8 µM
same,IC50,LoVo,18.6 µM
C/C1=C/C2=C(C[C@H](C)C2)C(=O)[C@@]2(C)C(=O)CC(C)(C)[C@@H]2CC1=O,growth inhibition (GI),RKO [1],inactive
same,growth inhibition (GI),LoVo,inactive
C=C1CC[C@H]2[C@@H](c3c(C)c(O)c4c(c31)C(=O)[C@H](C)C4)C2(C)C,growth inhibition (GI),RKO [1],inactive
same,growth inhibition (GI),LoVo,inactive
C=C(C)[C@@H]1/C=C/[C@@H](C)C(=O)[C@H]2C[C@@H](C)[C@@H](O)/C2=C/[C@@H](C)C(=O)C1,growth inhibition (GI),RKO [1],inactive
same,growth inhibition (GI),LoVo,inactive
C=C(C)[C@@H]1/C=C/[C@@H](C)C(=O)[C@H]2C[C@@H](C)[C@@H](OC(C)=O)[C@H]2/C=C(/C)C(=O)C1,growth inhibition (GI),RKO [1],inactive
same,growth inhibition (GI),LoVo,inactive
CC(=O)O[C@H]1/C2=C/[C@@H](C)C(=O)C[C@H]3[C@@H](/C=C(\C)C(=O)[C@H]2C[C@H]1C)C3(C)C,growth inhibition (GI),RKO [1],inactive
same,growth inhibition (GI),LoVo,inactive
O=c1[nH]cc(F)c(=O)[nH]1 [FLUOROURACIL],IC50,RKO [1],10.2 µM
same,IC50,LoVo,11.5 µM
same,Activity,RKO [2],62.56%
same,Activity,RKO [3],21.47%
same,Activity,RKO [4],15.97%
same,Activity,RKO [5],66.4%
same,Activity,RKO [6],21.48%
same,Activity,RKO [7],12.12%
same,viability at 10.2 µM,RKO [8],69.2%
same,Activity,RKO [9],9.75%
same,Activity,RKO [10],20.8%
same,Activity,RKO [11],0.289%
same,viability at 20.4 µM,RKO [12],51.7%
same,Activity,RKO [13],11.6%
same,Activity,RKO [14],36.7%
same,Activity,RKO [15],0.065%
C=C1CC[C@@H](C(=C)C)[C@@H]2C=C(C)C(=O)C3=C(C(=O)[C@@H](C)[C@H]3O)[C@@H]12,IC50,RKO [1],2.6 µM
same,IC50,LoVo,14.5 µM
same,Activity,RKO [16],Active
same,Activity,RKO [17],Active
same,Activity,RKO [18],Active
same,Activity,RKO [19],Active
same,Activity,RKO [20],44.03%
same,Activity,RKO [21],18.3%
same,Activity,RKO [22],37.68%
same,Activity,RKO [23],36.06%
same,Activity,RKO [24],25.76%
same,Activity,RKO [25],38.18%
same,viability at 2.6 µM,RKO [26],59.9%
same,Activity,RKO [27],12.1%
same,Activity,RKO [28],27.6%
same,Activity,RKO [29],0.404%
same,viability at 5.2 µM,RKO [30],9.5%
same,Activity,RKO [31],21.5%
same,Activity,RKO [32],68.2%
same,Activity,RKO [33],0.811%
same,Activity,RKO [34],Dose-dependent effect
CC(=O)O[C@H]1/C2=C/[C@@H](C)C(=O)C[C@H]3[C@@H](C[C@@H](C)C(=O)[C@H]2C[C@H]1C)C3(C)C,growth inhibition (GI),RKO [1],inactive
same,growth inhibition (GI),LoVo,inactive
C=C(C)[C@@H]1/C=C/[C@@H](C)C(=O)[C@H]2C[C@@H](C)[C@@H](OC(C)=O)/C2=C/[C@@H](C)C(=O)C1,growth inhibition (GI),RKO [1],inactive
same,growth inhibition (GI),LoVo,inactive
